Screening results (PubChem)
This is a sample that favours compounds with a hit; in the whole collection about 3.2% have one here.
S100A4 MyoIIA: inhibitors of human S100A4 binding to myosin IIA peptide; S100A4/TAMRA-MyoIIA peptide fluorescence polarization; inhibition, % at 10.7 µM; 0.14% of 360,000 active; AID 652163;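 active = mean inhibition of at least 70% across replicates, with every replicate also reaching that level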
Target sequence (P26447 whole entry, looked up): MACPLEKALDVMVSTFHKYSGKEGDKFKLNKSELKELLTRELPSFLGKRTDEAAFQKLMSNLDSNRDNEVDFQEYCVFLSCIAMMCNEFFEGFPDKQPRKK
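Test system – S100A4 monomer (human) · Compound – single-point compound testing · Schedule – 5 min incubation before reading · Probe or stimulus – TAMRA-labelled myosin IIA heavy-chain peptide probe, 5 nM · Benchmarks – neutral control DMSO, positive control TFP · Medium – Calcium-containing HEPES buffer, pH 7.2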
PfHsp90 set2: reduces growth (ATP signal) of yeast expressing P. falciparum Hsp90 | S. cerevisiae expressing PfHsp90, BacTiter-Glo ATP, 48 h; yeast lacking PDR1 and PDR3 efflux regulators | 0.32% of 310,000 active | inhibition, % at 9.4 µM;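 active = every replicate shows inhibition above about 80%, whatever the replicate mean, limit read from the data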
rRNA inh HTS: inhibits bacterial ribosomal RNA function over humanized ribosomes; 1.6% of 350,000 active; E. coli WT GFP vs humanized-ribosome RFP mutants, fluorescence, 24 h; active compounds read low; DMSO median 0, no signal -100; GFP signal change (wild-type ribosome), % (concentration not given with the values);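 active = significant combined selectivity score with lowered wild-type GFP, culture density cut under 30%, mutant RFP and density less affected; inactive = any of these conditions unmet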
AF4-AF9 inh: blocks AF4 peptide binding to human AF9; P42568; AlphaScreen, biotin-AF4 peptide binding to FLAG-AF9; inhibition, % at 10 µM; 0.47% of 350,000 active; AID 651704;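 active = every replicate reaching a set inhibition limit, whatever the replicate mean, cut at about 25% in these data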
Target sequence (P42568 whole entry, looked up): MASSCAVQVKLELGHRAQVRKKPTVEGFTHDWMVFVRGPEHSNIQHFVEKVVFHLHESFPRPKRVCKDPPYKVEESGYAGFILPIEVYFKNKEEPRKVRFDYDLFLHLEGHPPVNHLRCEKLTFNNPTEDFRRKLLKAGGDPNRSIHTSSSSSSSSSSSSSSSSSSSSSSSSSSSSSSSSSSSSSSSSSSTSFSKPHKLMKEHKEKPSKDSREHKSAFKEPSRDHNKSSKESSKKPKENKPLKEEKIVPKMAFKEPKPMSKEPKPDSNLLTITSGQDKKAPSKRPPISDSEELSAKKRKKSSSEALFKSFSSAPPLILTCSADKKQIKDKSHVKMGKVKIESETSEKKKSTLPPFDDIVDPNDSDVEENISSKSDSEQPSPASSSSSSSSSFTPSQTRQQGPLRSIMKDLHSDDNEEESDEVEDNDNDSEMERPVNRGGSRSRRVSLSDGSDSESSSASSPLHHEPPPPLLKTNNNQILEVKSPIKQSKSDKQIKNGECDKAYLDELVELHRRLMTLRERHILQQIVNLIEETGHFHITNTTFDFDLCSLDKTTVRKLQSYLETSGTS
DENV2 CPE rescue: inhibitors of DENV2 cytopathic effect; 1.7% of 350,000 active; DENV2-infected cells, cytopathic effect rescue, plate reader; CPE inhibition, % at 9.99 µM; in the data active = CPE inhibition above about 20%, passing the limit was not always enough; tested in BHK-21 cells
Cneo AK release: Cryptococcus neoformans lysis via adenylate kinase release. AID 651654. lysis activity, % at 15 µM. C. neoformans lysis, adenylate kinase release luminescence, 4 h; normalised: neutral wells 0, clomiphene wells 100. 0.2% of 360,000 active;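 active = mean lysis activity across replicates of at least 80%, whatever share of replicates individually reach that level; inactive = mean lysis activity below 80%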
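Assay system: C. neoformans cells. Amount: yeast cell density of 5 × 10^6 cells/mL. Technique: AK luminescence. Buffer or medium: YPD. Times: static 4 h at 37 °C with compound, 1 h detection. Dosing: single-point compound dose. Read-out: lysis from increased AK signal.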
Numbers stand for hits; – = inactive; ? = inconclusive; · = not tested or not shown; + = active, no number; ! = not active in a repeat.

SMILES | S100A4 MyoIIA | PfHsp90 set2 | rRNA inh HTS | AF4-AF9 inh | DENV2 CPE rescue | Cneo AK release
CC(C)NC(=O)Nc1ccc2c(c1)C(=O)N([C@H](C)CO)C[C@@H](C)[C@@H](CN(C)Cc1ccccc1)OCCCC[C@H](C)O2 | – | · | – | – | – | –
COc1cc(C(=O)N2CCCCC2c2cc(C(=O)NCc3cccnc3)no2)cc(OC)c1C (configuration not stated) | – | · | – | – | – | –
CN(C)C(=O)C[C@@H]1CC[C@H]2[C@@H](COC[C@@H](O)CN2C(=O)C2CC2)O1 | ? | · | – | – | ? | –
CNC[C@H]1Oc2ncc(C#Cc3cccc(OC)c3)cc2C(=O)N([C@H](C)CO)C[C@H]1C | – | · | – | – | – | –
CCOC(=O)c1ccc(NC(=S)N2CCSC2c2c(F)cc(F)cc2F)cc1 (configuration not stated) | – | – | -28 | – | – | ·
Cc1noc(C)c1S(=O)(=O)Nc1ccc2c(c1)C(=O)N([C@H](C)CO)C[C@H](C)[C@H](CN(C)C(=O)CCC(F)(F)F)OCCCC[C@@H](C)O2 | – | · | – | – | 72 | –
COC(=O)c1cccc(NC(=O)c2ccc(OC)c(Cl)c2)c1 | – | · | -30 | – | · | –
COc1ccccc1-c1cn(CC[C@@H]2CC[C@@H](NC(=O)C3CCCC3)[C@H](CO)O2)nn1 | – | · | – | – | – | ·
COc1cccc(NC(=S)NNC(=O)c2c([N+](=O)[O-])c(C)nn2C)c1 | · | · | · | · | · | –
COc1ccc(NC(=O)Nc2cccc3c2O[C@H](CN(C)Cc2ccc4c(c2)OCO4)[C@@H](C)CN([C@@H](C)CO)C3=O)cc1 | 118.5 | · | – | – | – | –
CN1C(=O)c2cc(NC(=O)C3CCCC3)ccc2OC[C@@H]2O[C@H](CC(=O)NCc3ccccc3F)CC[C@H]21 | – | · | – | – | – | ·
CC(C)=CCc1c2c(c3occ(-c4ccc(O)c(O)c4)c(=O)c3c1O)C=CC(C)(C)O2 | – | 102 | – | ? | – | ·
c1ccc(C2CCCN(Cc3nc(CC4CC4)no3)CC2)cc1 (configuration not stated) | – | – | – | – | – | –
C[C@@]12C(=O)Nc3ccc(F)cc3C(=O)N1[C@H]1c3ccccc3OC[C@@H]1[C@@H]2c1ccccc1 | · | + | · | · | · | –
CCNC(=O)C[C@H]1C=C[C@@H](NC(=O)NC2CCCCC2)[C@H](CO)O1 | – | · | – | – | – | –
Cc1ccc(CNC(=S)NC2CCC(C(C)(C)C)CC2)cc1 (configuration not stated) | – | – | – | – | ? | –
Cc1ccc(-c2cnc3c(c2)C(=O)N([C@H](C)CO)C[C@@H](C)[C@@H](CN(C)C(=O)Cc2ccncc2)O3)cc1 | – | · | – | – | – | –
O=C(O)c1ccc(Oc2ccc([N+](=O)[O-])cc2)c([N+](=O)[O-])c1 | – | · | -9.6 | – | – | –
CC1(c2nnc(-c3ccccc3)o2)CC(c2c(Cl)cccc2Cl)=NO1 (configuration not stated) | – | – | -28.6 | – | – | –
Cc1ccc(-n2cccc2/C=C2/C(=N)N3C(=NC2=O)SN=C3S(C)(=O)=O)cc1 | · | – | · | · | · | ·
C[C@H]1CN([C@@H](C)CO)C(=O)c2cccc(NC(=O)CCCCCC(=O)Nc3ccccc3N)c2O[C@@H]1CN(C)Cc1ccc(-c2ccccc2)cc1 | – | · | – | – | – | ·
C[C@@H]1CN([C@@H](C)CO)C(=O)Cc2cc(NC(=O)CCCCCC(=O)Nc3ccccc3N)ccc2O[C@H]1CN(C)S(=O)(=O)c1ccccc1 | – | · | – | – | – | –
CCOC(=O)[C@]12CCCC=C1N(CCC1=CCCCC1)C(=O)[C@H](CC(=O)NCCC(C)C)C2 | – | · | – | – | – | ·
CO[C@H]1CN(C)C(=O)c2ccc(NC(=O)c3cc(C)on3)cc2OC[C@@H](C)N(C)C[C@@H]1C | – | · | – | – | 21 | –
O=C(c1ccc(F)cc1)N1CC(=O)N2[C@H](C1)[C@H](c1ccc(-c3ccccc3F)cc1)[C@@H]2CO | – | · | – | – | 25.8 | ·
SMILES | S100A4 MyoIIA | PfHsp90 set2 | rRNA inh HTS | AF4-AF9 inh | DENV2 CPE rescue | Cneo AK release
CC(=O)n1cc([C@@H]2C=C(C(=O)NCc3ccccc3)O[C@H](OCc3ccc(CO)cc3)C2)c2ccccc21 | – | – | – | – | 45! | –
CN1CCN(C(=O)C[C@H]2CC[C@H]3[C@H](COc4ccc(NC(=O)c5cscn5)cc4C(=O)N3C)O2)CC1 | – | · | – | – | – | –
O=C(CSc1nccn1Cc1ccco1)Nc1ccccc1F | – | – | – | – | – | –
CO[C@@H]1CN(C)C(=O)c2cc(NC(=O)CC(F)(F)F)ccc2OC[C@@H](C)N(S(=O)(=O)c2cn(C)cn2)C[C@@H]1C | – | · | – | – | – | –
COc1ccc(C)c2sc(NC(=O)CCS(=O)(=O)c3ccccc3)nc12 | – | – | -30.6 | – | – | –
CCOC(=O)[C@]12CCCC=C1N(Cc1ccccc1)C(=O)[C@H](CC(=O)NCc1cccs1)C2 | – | · | – | – | 54.6 | ·
COc1ccccc1C1NC(=O)NC(C)=C1C(=O)OCc1ccccc1 (configuration not stated) | – | – | -23.3 | – | – | –
Cc1noc(C)c1NC(=O)Nc1cccc2c1O[C@@H](CN(C)Cc1ccc(-c3ccccc3)cc1)[C@H](C)CN([C@@H](C)CO)C2=O | – | · | – | – | – | –
COc1ccc(C(=O)N2CCCCC2c2cc(C(=O)Nc3ccc(OC)cc3C)no2)cc1 (configuration not stated) | – | · | – | – | – | –
Cc1ccc(F)cc1NC(=O)N1CCN(c2ccnc3cc(Cl)ccc23)CC1 | – | – | – | – | – | –
COCCNC(=O)C[C@H]1C=C[C@@H](NS(=O)(=O)c2ccc(C)cc2)[C@H](CO)O1 | – | · | – | – | – | 93.1
CCCN1C[C@H](C)[C@@H](OC)CN(C)C(=O)c2ccc(NS(C)(=O)=O)cc2OC[C@H]1C | – | · | – | – | 27 | –
CC1CC(C)(C)NC(=S)N1CCCC(=O)Nc1ccc(Br)cc1 (configuration not stated) | – | · | -37 | – | – | –
CCOc1ccc(-n2c(=S)sc3c(=O)[nH]c(SCC(=O)N4CCC(C)CC4)nc32)cc1 | – | – | -25 | · | · | –
COc1ccc(C(=O)Nc2ccc3nc(C)sc3c2)cc1OC | – | – | -19.9 | – | – | ·
Cc1cccc(N2C(=O)/C(=C\c3ccc(OC(F)F)cc3)c3ccccc3C2=O)c1 | · | 97 | · | · | · | ·
